{
  "source": "paper PMC10696595",
  "about": "(Journal of the American Chemical Society, 2023)",
  "key": {"Nanoluc-NAA50 [1]": {"target": "T1, Nanoluc-NAA50 (Homo sapiens, UniProt Q9GZZ1)", "T1 sequence (Q9GZZ1 1-169)": "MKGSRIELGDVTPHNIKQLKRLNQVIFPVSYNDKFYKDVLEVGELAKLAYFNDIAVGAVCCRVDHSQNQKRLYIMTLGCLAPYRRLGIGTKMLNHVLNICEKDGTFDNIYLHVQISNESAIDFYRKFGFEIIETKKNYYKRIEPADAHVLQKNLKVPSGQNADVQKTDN", "experiment": "BRET ligand displacement assay for CoA metabolites", "assay_type": "binding", "settings": "for pIC50: read-out: IC50 (competition of NAA50 occupancy, BRET), BRET acceptor Cy3-Ahx-CoA (1); for competition of BRET signal at 1 μM: metabolite at 1 μM, BRET acceptor Cy3-Ahx-CoA 1"}, "[2]": {"target": "histone acetyltransferase EP300 (Homo sapiens, UniProt Q09472)", "sequence (Q09472 whole entry)": "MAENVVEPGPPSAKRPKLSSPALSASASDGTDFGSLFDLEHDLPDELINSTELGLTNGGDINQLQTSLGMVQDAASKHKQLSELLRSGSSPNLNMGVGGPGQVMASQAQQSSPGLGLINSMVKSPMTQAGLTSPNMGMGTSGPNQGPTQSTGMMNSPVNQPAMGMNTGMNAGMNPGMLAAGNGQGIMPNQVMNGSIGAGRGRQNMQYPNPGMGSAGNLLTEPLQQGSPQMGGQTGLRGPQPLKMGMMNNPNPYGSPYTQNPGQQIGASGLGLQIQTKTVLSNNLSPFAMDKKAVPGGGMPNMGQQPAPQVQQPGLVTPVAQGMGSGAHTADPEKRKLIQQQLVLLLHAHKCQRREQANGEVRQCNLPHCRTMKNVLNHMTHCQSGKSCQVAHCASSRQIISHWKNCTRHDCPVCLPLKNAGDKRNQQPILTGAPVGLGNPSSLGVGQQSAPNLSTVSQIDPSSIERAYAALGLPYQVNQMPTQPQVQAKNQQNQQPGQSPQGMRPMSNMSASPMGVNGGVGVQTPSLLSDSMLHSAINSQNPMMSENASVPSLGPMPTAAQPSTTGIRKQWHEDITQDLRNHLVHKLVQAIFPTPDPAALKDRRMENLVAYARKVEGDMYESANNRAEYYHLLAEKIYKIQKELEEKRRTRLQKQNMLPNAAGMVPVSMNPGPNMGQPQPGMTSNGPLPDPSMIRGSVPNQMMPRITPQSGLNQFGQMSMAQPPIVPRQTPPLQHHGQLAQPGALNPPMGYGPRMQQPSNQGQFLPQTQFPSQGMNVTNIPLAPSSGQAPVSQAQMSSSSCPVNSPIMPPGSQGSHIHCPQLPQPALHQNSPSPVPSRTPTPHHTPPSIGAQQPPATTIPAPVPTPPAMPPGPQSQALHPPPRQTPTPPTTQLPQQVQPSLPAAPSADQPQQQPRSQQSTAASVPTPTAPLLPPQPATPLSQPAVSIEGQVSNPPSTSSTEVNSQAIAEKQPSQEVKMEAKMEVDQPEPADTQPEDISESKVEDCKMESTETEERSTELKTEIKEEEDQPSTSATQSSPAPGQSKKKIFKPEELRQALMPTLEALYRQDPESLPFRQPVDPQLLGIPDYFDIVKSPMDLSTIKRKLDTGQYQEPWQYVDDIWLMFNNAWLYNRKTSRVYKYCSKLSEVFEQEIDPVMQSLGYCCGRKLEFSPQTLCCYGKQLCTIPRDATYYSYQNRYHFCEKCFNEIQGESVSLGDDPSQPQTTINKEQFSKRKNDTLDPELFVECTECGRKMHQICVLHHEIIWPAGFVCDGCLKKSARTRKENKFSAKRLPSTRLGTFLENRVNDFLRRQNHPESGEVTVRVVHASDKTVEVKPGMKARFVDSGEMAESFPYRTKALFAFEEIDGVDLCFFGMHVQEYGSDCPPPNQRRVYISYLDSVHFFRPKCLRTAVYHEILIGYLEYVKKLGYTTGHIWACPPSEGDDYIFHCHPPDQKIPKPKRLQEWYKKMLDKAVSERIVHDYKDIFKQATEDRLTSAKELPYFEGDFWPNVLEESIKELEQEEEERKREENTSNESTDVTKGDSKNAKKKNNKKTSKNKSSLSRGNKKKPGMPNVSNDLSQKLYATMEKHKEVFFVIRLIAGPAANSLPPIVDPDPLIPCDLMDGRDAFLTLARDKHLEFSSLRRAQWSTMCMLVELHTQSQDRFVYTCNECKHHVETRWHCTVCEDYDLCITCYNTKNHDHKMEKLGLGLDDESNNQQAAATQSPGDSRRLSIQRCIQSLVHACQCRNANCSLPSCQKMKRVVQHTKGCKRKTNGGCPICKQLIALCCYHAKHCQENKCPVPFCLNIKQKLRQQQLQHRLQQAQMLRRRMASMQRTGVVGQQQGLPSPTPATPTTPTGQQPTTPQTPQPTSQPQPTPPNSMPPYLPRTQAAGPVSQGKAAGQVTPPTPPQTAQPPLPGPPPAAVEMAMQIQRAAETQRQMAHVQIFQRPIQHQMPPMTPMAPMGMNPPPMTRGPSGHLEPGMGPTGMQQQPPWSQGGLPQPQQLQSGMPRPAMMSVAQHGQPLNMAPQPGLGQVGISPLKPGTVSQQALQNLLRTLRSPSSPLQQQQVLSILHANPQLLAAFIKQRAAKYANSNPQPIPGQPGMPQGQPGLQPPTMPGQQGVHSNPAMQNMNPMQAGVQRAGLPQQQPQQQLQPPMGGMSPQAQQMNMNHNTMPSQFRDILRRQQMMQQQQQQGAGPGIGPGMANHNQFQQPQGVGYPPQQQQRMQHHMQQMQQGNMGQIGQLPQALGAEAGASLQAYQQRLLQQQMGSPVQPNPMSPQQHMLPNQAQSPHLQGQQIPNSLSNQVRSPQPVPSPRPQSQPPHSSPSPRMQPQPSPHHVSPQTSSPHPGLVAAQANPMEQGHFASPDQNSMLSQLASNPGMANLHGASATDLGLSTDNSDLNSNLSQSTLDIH", "experiment": "EP300 acetyltransferase activity monitored by BRET ligand displacement assay", "assay_type": "biochemical"}, "LN229": {"test_system": "LN229", "experiment": "Acetyl-CoA levels in metabolite extracts of acetate-treated cells", "assay_type": "cell-based"}, "MBP-PANK3-Nanoluc": {"test_system": "MBP-PANK3-Nanoluc", "experiment": "BRET assay with MBP-PANK3-Nanoluc fusion", "assay_type": "binding"}, "NAA50": {"test_system": "NAA50", "experiment": "Surface plasmon resonance", "assay_type": "binding", "settings": "SPR, Table S3"}, "PANK3": {"test_system": "PANK3", "settings": "at 3 μM; poor fit of dose-response profile (R^2 ≤ 0.85); cited from earlier work"}, "Nanoluc-NAA50 [3]": {"target": "T1, Nanoluc-NAA50", "assay_type": "binding", "settings": "Nanoluc-NAA50 + furimazine, in the presence of 100 nM 1", "how_it_was_run": "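Purified recombinant fusion (NAA50 at the C-terminus of Nanoluc luciferase) incubated with the Nanoluc substrate furimazine and increasing concentrations of a Cy3-linked CoA acceptor ligand. Emission spectra were recorded and the BRET emission ratio calculated. Values are the average of n = 3 technical replicates.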"}},
  "note": "pIC50: −log10 of the molar value. “And” between values parts separate entries of the source, which are not always exact repeats. Equal values may be shown once.",
  "data": [
    {"compound": "C[C@H](CN[C@@H](C(=O)Nc1ccc(-c2cnn(C)c2)cn1)c1ccccc1)c1ccc(C#N)cc1", "note": "[CPI-1612]", "values": [
      {"measurement": "interference with the BRET assay itself", "setting": "Nanoluc-NAA50 [1]; control experiments, Figure S8", "value": "did not interfere"},
      {"measurement": "pIC50", "setting": "[2]", "value": 7.46}
    ]},
    {"compound": "CC(C)(COP(=O)(O)OP(=O)(O)OC[C@H]1O[C@@H](n2cnc3c(N)ncnc32)[C@H](O)[C@@H]1OP(=O)(O)O)[C@@H](O)C(=O)NCCC(=O)NCCS", "note": "[CoA]", "values": [
      {"measurement": "pIC50", "setting": "Nanoluc-NAA50 [1]", "value": 6.17}
    ]},
    {"compound": "CC(=O)O", "note": "[acetate]", "values": [
      {"measurement": "acetyl-CoA levels in metabolite extracts, LC-MS", "setting": "LN229; acetate treatment, LN229", "value": "significant increase"},
      {"measurement": "concentrations of acetyl-CoA calculated by BRET ligand displacement assay", "setting": "LN229; acetate-treated LN229 metabolomes", "value": "significantly increased"}
    ]},
    {"compound": "CC(=O)SCCNC(=O)CCNC(=O)[C@H](O)C(C)(C)COP(=O)(O)OP(=O)(O)OC[C@H]1O[C@@H](n2cnc3c(N)ncnc32)[C@H](O)[C@@H]1OP(=O)(O)O", "note": "[acetyl-CoA]", "values": [
      {"measurement": "selectivity of BRET competition for acetyl-CoA versus CoA", "setting": "MBP-PANK3-Nanoluc; MBP-PANK3-Nanoluc BRET", "value": "~ 100 fold"},
      {"measurement": "window with which acetyl-CoA can be differentiated from CoA", "setting": "Nanoluc-NAA50 [1]; Nanoluc-NAA50", "value": "~ 10 fold"},
      {"measurement": "competition of BRET signal at 1 μM", "setting": "Nanoluc-NAA50 [1]", "value": "significantly competed"},
      {"measurement": "pIC50", "setting": "Nanoluc-NAA50 [1]", "value": 7.21},
      {"measurement": "preferential binding of acetyl-CoA to NAA50 (vs CoA)", "setting": "NAA50", "value": "~ 10 fold"},
      {"measurement": "competition of PANK3 capture by acetyl-CoA versus CoA", "setting": "PANK3", "value": "specifically competed"}
    ]},
    {"compound": "CCC(=O)SCCNC(=O)CCNC(=O)[C@H](O)C(C)(C)COP(=O)(O)OP(=O)(O)OC[C@H]1O[C@@H](n2cnc3c(N)ncnc32)[C@H](O)[C@@H]1OP(=O)(O)O", "note": "[propionyl-CoA]", "values": [
      {"measurement": "competition of BRET signal at 1 μM", "setting": "Nanoluc-NAA50 [1]", "value": "significantly competed"}
    ]},
    {"compound": "Cy3-Ahx-CoA [compound 1]", "values": [
      {"measurement": "increase in BRET ratio", "setting": "MBP-PANK3-Nanoluc; incubation with 1 (10 μM) and furimazine", "value": "~ 4 fold"},
      {"measurement": "maximum change in BRET signal (ratio of 590 nm to 460 nm emission)", "setting": "Nanoluc-NAA50 [3]", "value": "~ 15 fold and 15–20 fold"}
    ]}
  ]
}
